Each structure is given as a SMILES string.

One data set deals with PC-3. Put plainly: Antitumor activity against human PC3 by sulforhodamine B assay. Format: functional, cell-based. In short, it runs like this:
(§1)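 Human tumour lines from ATCC; growth inhibition by sulforhodamine B staining, absorbance read at 530 nm; IC50 taken as the drug concentration inhibiting cell growth by 50%, calculated by curve fitting.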

In another data set the test system is MDA-MB-231. Put plainly: Antitumor activity against human MDA-MB-231 by sulforhodamine B assay. In kind it is functional, cell-based. The essentials:
as §1

The subject of the next data set is PANC-1. Put plainly: Antitumor activity against human PANC1 by sulforhodamine B assay. Format: functional, cell-based. In short, it runs like this:
as §1

For data set [1], the system named is HCT-116. Put plainly: Antitumor activity against human HCT116 by sulforhodamine B assay. Format: functional, cell-based. The essentials:
as §1

A further data set relates to OVCAR-3. Put plainly: Antitumor activity against human OVCAR-3 by sulforhodamine B assay. In kind it is functional, cell-based. The essentials: as §1
The test system of another data set is SK-MEL-28. Put plainly: Antitumor activity against human SK-MEL-28 by sulforhodamine B assay. Format: functional, cell-based. The essentials:
as §1

A further data set concerns CAKI-1. Put plainly: Antitumor activity against human Caki1 by sulforhodamine B assay. Format: functional, cell-based. The essentials:
as §1

A further data set deals with SNB-19. Put plainly: Antitumor activity against human SNB19 by sulforhodamine B assay. In kind it is functional, cell-based. The essentials:
as §1

Data set [2] relates to HCT-15. Put plainly: Cell cycle arrest in human HCT15 cells assessed as accumulation at sub-G1 phase at 1 nM after 48 hrs using propidium iodide staining by flow cytometry. In kind it is functional. The essentials: (§2)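 HCT-15 cells plated at about 10^6 per 100-mm dish, grown 24 h, then given fresh medium with compound. Harvested by trypsinization at 24 h and 48 h, fixed in 70% ethanol, stained with 0.2% NP-40, RNase A (30 µg/ml) and propidium iodide (50 µg/ml) in phosphate–citrate buffer pH 7.2. DNA content by flow cytometry, at least 20,000 cells per analysis.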

Data set [3] relates to HCT-15. Put plainly: Antitumor activity against human paclitaxel-resistant HCT15 by sulforhodamine B assay. Format: functional, cell-based. In short, it runs like this:
as §1

Data set [4] deals with HCT-15. Put plainly: Cell cycle arrest in human HCT15 cells assessed as accumulation at G0/G1 phase at 1 nM after 24 hrs using propidium iodide staining by flow cytometry. Format: functional. In short, it runs like this: as §2
Data set [5] has as its system HCT-15. Put plainly: Cell cycle arrest in human HCT15 cells assessed as accumulation at S phase at 1 nM after 24 hrs using propidium iodide staining by flow cytometry. Format: functional. The essentials:
as §2

The subject of data set [6] is HCT-15. Put plainly: Cell cycle arrest in human HCT15 cells assessed as accumulation at G2/M phase at 1 nM after 24 hrs using propidium iodide staining by flow cytometry. Format: functional. The essentials: as §2
Data set [7] has as its system HCT-15. Put plainly: Cell cycle arrest in human HCT15 cells assessed as accumulation at sub-G1 phase at 1 nM after 24 hrs using propidium iodide staining by flow cytometry. In kind it is functional. The essentials:
as §2

For data set [8], the system named is HCT-15. Put plainly: Cell cycle arrest in human HCT15 cells assessed as accumulation at G0/G1 phase at 10 nM after 24 hrs using propidium iodide staining by flow cytometry. In kind it is functional. In short, it runs like this: as §2
The test system of data set [9] is HCT-15. Put plainly: Cell cycle arrest in human HCT15 cells assessed as accumulation at S phase at 10 nM after 24 hrs using propidium iodide staining by flow cytometry. Format: functional. The essentials: as §2
Data set [10] has as its system HCT-15. Put plainly: Cell cycle arrest in human HCT15 cells assessed as accumulation at G2/M phase at 10 nM after 24 hrs using propidium iodide staining by flow cytometry. Format: functional. The essentials: as §2
The subject of data set [11] is HCT-15. Put plainly: Cell cycle arrest in human HCT15 cells assessed as accumulation at sub-G1 phase at 10 nM after 24 hrs using propidium iodide staining by flow cytometry. Format: functional. In short, it runs like this:
as §2

Data set [12] concerns HCT-15. Put plainly: Cell cycle arrest in human HCT15 cells assessed as accumulation at G0/G1 phase at 1 nM after 48 hrs using propidium iodide staining by flow cytometry. Format: functional. In short, it runs like this:
as §2

Data set [13] deals with HCT-15. Put plainly: Cell cycle arrest in human HCT15 cells assessed as accumulation at G2/M phase at 1 nM after 48 hrs using propidium iodide staining by flow cytometry. In kind it is functional. The essentials:
as §2

Data set [14] relates to HCT-15. Put plainly: Cell cycle arrest in human HCT15 cells assessed as accumulation at G0/G1 phase at 10 nM after 48 hrs using propidium iodide staining by flow cytometry. In kind it is functional. The essentials:
as §2

Data set [15] has as its system HCT-15. Put plainly: Cell cycle arrest in human HCT15 cells assessed as accumulation at S phase at 10 nM after 48 hrs using propidium iodide staining by flow cytometry. Format: functional. The essentials:
as §2

The test system of data set [16] is HCT-15. Put plainly: Cell cycle arrest in human HCT15 cells assessed as accumulation at G2/M phase at 10 nM after 48 hrs using propidium iodide staining by flow cytometry. In kind it is functional. In short, it runs like this: as §2
Data set [17] concerns HCT-15. Put plainly: Cell cycle arrest in human HCT15 cells assessed as accumulation at sub-G1 phase at 10 nM after 48 hrs using propidium iodide staining by flow cytometry. In kind it is functional. The essentials: as §2
In data set [18] the test system is HCT-15. Put plainly: Antitumor activity against paclitaxel-resistant human HCT15 cells xenografted in BALB/c mouse assessed as tumor growth inhibition at 10 mg/kg, ip qd thrice a week from day 10 to day 29. Format: functional. As to conditions: HCT-15, ip, route intraperitoneal. In short, it runs like this: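 Female athymic BALB/c nu/nu mice, six weeks old, received 1 × 10^6 paclitaxel-resistant HCT-15 cells in 0.2 ml RPMI subcutaneously in the right flank. Once tumors were in range, mice were assigned to groups. Dosing was 10 mg/kg/day ip in 5% Cremophor plus 5% ethanol in PBS, three times weekly, days 10–29. Tumor diameters were measured by caliper every 3–5 days. Body weight was monitored.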

The subject of data set [19] is Mus musculus. Put plainly: Toxicity in BALB/c mouse at 10 mg/kg, ip qd thrice a week from day 10 to day 29. As to conditions: in vivo. Also on record: dose 10 mg/kg, route intraperitoneal. In kind it is organism-based. The essentials:
(§3)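 Female athymic BALB/c nu/nu mice, six weeks old, carrying subcutaneous right-flank HCT-15 xenografts (1×10^6 cells in 0.2 ml RPMI). Dosed 10 mg/kg/day ip three times weekly, days 10–29, in 5% Cremophor/5% ethanol in PBS; vehicle-only controls. Body weight monitored alongside caliper tumour measurements every 3–5 days.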

The test system of data set [20] is Mus musculus. Put plainly: Toxicity in BALB/c mouse assessed as change in body weight at 10 mg/kg, ip qd thrice a week from day 10 to day 29. Format: organism-based. On the set-up: dose 10 mg/kg, route intraperitoneal. As to conditions: in vivo. In short, it runs like this:
as §3

Data set [21] relates to HCT-116. Put plainly: Resistant index, ratio of IC50 for paclitacel-resistant human HCT15 cells to IC50 for human HCT116 cells. Format: functional. The essentials: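 Index computed as IC50 in HCT-15 divided by IC50 in HCT 116, both from sulforhodamine B growth inhibition with absorbance at 530 nm.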

Turning to `Cc1ccc2cc(-c3c(C)cccc3C)nc(N)c2c1`, the IC50 came to 0.12 µM with PC-3; 0.051 µM in the data set with MDA-MB-231; 0.079 µM in the data set with PANC-1; 0.074 µM in the data set on HCT-116 [1]; 0.075 µM with OVCAR-3; 0.12 µM in the data set on SK-MEL-28. Moreover, the IC50 with CAKI-1 was determined as 0.048 µM; with SNB-19, 0.12 µM.

Take `Cc1ccc2cc(-c3ccc4c(c3)OCO4)nc(N)c2c1`: the IC50 in the data set with PC-3 amounted to 0.25 µM; in the data set with MDA-MB-231, 0.15 µM; with PANC-1 it was 0.37 µM; in the data set with HCT-116 [1], 0.18 µM; in the data set on OVCAR-3 it was 0.23 µM; in the data set on SK-MEL-28, 0.42 µM. In addition, the values for the IC50 in the data set on CAKI-1 and in the data set on SNB-19 were 0.13 µM and 0.38 µM, respectively.

For the compound `Cc1cccc(-c2cc3ccc(C)cc3c(N)n2)c1`, the IC50 with PC-3 is 0.71 µM; in the data set on MDA-MB-231, 0.21 µM; with PANC-1 it was 0.69 µM; in the data set on HCT-116 [1], 0.28 µM; in the data set with OVCAR-3, 0.29 µM; with SK-MEL-28, 0.5 µM. Besides, the IC50 with CAKI-1 amounted to 0.44 µM; with SNB-19, 0.53 µM.

Consider `COc1ccc(C)c(-c2cc3ccc(C)cc3c(N)n2)c1`, for which the IC50 worked out at 0.07 µM in the data set with PC-3; 0.03 µM with MDA-MB-231; 0.058 µM with PANC-1; 0.042 µM in the data set with HCT-116 [1]; 0.042 µM in the data set on OVCAR-3; 0.051 µM in the data set on SK-MEL-28. Moreover, the IC50 in the data set with CAKI-1 stood at 0.047 µM; with SNB-19 it was 0.052 µM.

Regarding `COc1cc2cc(-c3c(C)cccc3C)nc(N)c2cc1OC`, the IC50 in the data set on PC-3 was 0.68 µM; with MDA-MB-231, 0.25 µM; in the data set with PANC-1, 0.54 µM; with HCT-116 [1], 0.79 µM; in the data set on OVCAR-3 it was 0.16 µM; in the data set on SK-MEL-28 it was 0.63 µM. The values for the IC50 in the data set with CAKI-1 and with SNB-19 were 0.53 µM and 0.42 µM, respectively.

As to `COc1cc2cc(-c3cccc(C)c3)nc(N)c2cc1OC`, the IC50 with PC-3 is 2.5 µM; in the data set with MDA-MB-231 it was 0.79 µM; with PANC-1, 2.27 µM; in the data set with HCT-116 [1], 2.32 µM; in the data set with OVCAR-3 it was 0.58 µM; with SK-MEL-28, 1.12 µM. For the same compound, the IC50 in the data set with CAKI-1 turned out to be 1.78 µM; in the data set on SNB-19, 1.56 µM.

On to `COc1cccc(-c2cc3ccc(N(C)C)cc3c(N)n2)c1.Cl`, for which the Activity was determined as 3.78% in the data set on HCT-15 [2]; 50.78% in the data set on HCT-15 [4]; 29.02% in the data set on HCT-15 [5]; 20.2% in the data set on HCT-15 [6]; 0.9% in the data set with HCT-15 [7]; 62.51% in the data set with HCT-15 [8]. Besides, the Activity is 21.28% with HCT-15 [9]; 16.21% in the data set with HCT-15 [10]; 19.6% in the data set on HCT-15 [11]; 59.52% in the data set on HCT-15 [12]; 17.2% in the data set with HCT-15 [13]; 68.67% in the data set on HCT-15 [14]. Besides, the Activity in the data set with HCT-15 [15] was 18.59%; in the data set on HCT-15 [16] it was 12.74%; in the data set on HCT-15 [17] it was 24.76%; in the data set with Mus musculus [19], “Non-toxic”; with Mus musculus [20], “Non-toxic”. For the same compound, the IC50 was 0.019 µM with PC-3; 0.021 µM in the data set on MDA-MB-231; 0.019 µM with PANC-1; 0.017 µM in the data set with HCT-116 [1]; 0.014 µM with OVCAR-3; 0.032 µM with SK-MEL-28. The results for the IC50 with CAKI-1, in the data set with SNB-19 and in the data set on HCT-15 [3] were 0.022 µM, 0.032 µM and 0.015 µM, respectively. Further, in the data set with HCT-15 [18], the inhibition in vivo at 10 mg/kg came to 69.2%. For the same compound, in the data set on HCT-116 [21], the “Ratio IC50” value worked out at 0.88.

Consider `Cc1cccc(-c2cc3ccc(N(C)C)cc3c(N)n2)c1.Cl`, for which the IC50 in the data set with PC-3 turned out to be 0.024 µM; in the data set with MDA-MB-231, 0.021 µM; in the data set with PANC-1, 0.018 µM; with HCT-116 [1], 0.023 µM; in the data set with OVCAR-3, 0.016 µM; in the data set on SK-MEL-28, 0.032 µM. The IC50 in the data set on CAKI-1 stood at 0.023 µM; with SNB-19, 0.028 µM; in the data set on HCT-15 [3] it was 0.021 µM. In addition, the “Ratio IC50” value in the data set on HCT-116 [21] came out at 0.91.

`CC(=O)O[C@H]1C(=O)[C@@]2(C)[C@H]([C@H](OC(=O)c3ccccc3)[C@]3(O)C[C@H](OC(=O)[C@H](O)[C@@H](NC(=O)c4ccccc4)c4ccccc4)C(C)=C1C3(C)C)[C@]1(OC(C)=O)CO[C@@H]1C[C@@H]2O` [PACLITAXEL]: the inhibition in vivo at 10 mg/kg with HCT-15 [18] came to 48.8%. Besides, the “Ratio IC50” value with HCT-116 [21] came out at 70.

The values are drawn from ChEMBL document CHEMBL1221267, “Synthesis, in vitro and in vivo evaluation of 3-arylisoquinolinamines as potent antitumor agents” (Bioorg Med Chem Lett, 2010).
